Screening data: PubChem, several laboratories
T cruzi repl: inhibitors of intracellular T. cruzi growth, primary screen, luminescence, NIH3T3 host cells. T. cruzi beta-gal in NIH3T3, 90 h. inhibition, % (test concentration not listed). 300,000 tested, 1.4% active;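 active means mean inhibition across valid replicates above about 55%, limit read from the data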;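 further: signal also drops with host cell toxicity which is not excluded here; 0% = plate median of DMSO wells and 100% = zero luminescence signal; higher percent means less beta-gal luminescence so fewer parasites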
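Assay system: NIH/3T3 host cells with β-galactosidase reporter T. cruzi; input: 5,000 host fibroblasts per well; compound: single 50 nL compound addition per well in DMSO; timing: ≥90 h infection period, 3 h prior cell attachment; measured by: GalScreen β-gal luminescence, detergent lysis, 60 min; evaluation: percent inhibition of parasite-derived β-gal signal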
XBP1 UPR activ: activators of adaptive XBP1 UPR arm, primary screen, cell-based, CHO-XBP1 luciferase reporter, luminescence, uHTS. activation, % at 20 µM. 330,000 tested, 0.33% active. IRE1-XBP1 UPR activation; percent of tunicamycin response, DMSO as zero;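 active means versus positive control, 20 µM dose yields 30% or more activation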;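 further: 100% = tunicamycin at 10 µg/mL and 0% = DMSO only wells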
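Assay system: IRE1-XBP1 luciferase reporter CHO line. Input: 1000 cells/well. Buffer or medium: F12 with 10% serum. Doses: 20 µM, 1% DMSO. Times: overnight seeding at 37 °C, 6 h compound treatment at 37 °C. Technique: Steady-Glo luciferase glow luminescence, 10 min after reagent addition.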
UPR CHOP act: activators of apoptotic CHOP UPR arm, primary screen, cell-based, CHO-CHOP luciferase reporter, luminescence, uHTS | UPR activation; percent of tunicamycin response over DMSO baseline | activation, % at 10 µM | 330,000 tested, 0.34% active | AID 449763, 2010;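 active means at 10 µM dose, activation of 40% or more, normalized to positive control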;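 further: 100% = tunicamycin at 10 µg/mL and 0% = DMSO alone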
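System: CHO CHOP reporter cells. Amount: 500 cells per well. Buffer or medium: F12 medium, 10% FBS. Compound dosing: one dose, 10 µM in 0.5% DMSO. Incubation: 6 h compound exposure at 37 °C after overnight seeding. Technique: Steady-Glo luciferase luminescence. Benchmarks: tunicamycin and DMSO controls.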
Dynein cargo inh: inhibitors of GR-EGFP nuclear translocation, primary screen, dynein cargo transport inhibitor project, imaging, high-content, 3617.4 mouse cells. test concentration mostly 20 µM; stimulated with dexamethasone, 1 µM; active compounds read low. AID 1381, 2008. 220,000 tested, 0.47% active. z-score, hits read low;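 active means plate z-score of nuclear minus cytoplasmic receptor signal below a set negative limit, without overly bright fluorescence or cell loss, cut at about -3.5 in these data, passing the limit was not always enough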;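 further: z-score of nuclear minus cytoplasmic ring GR-EGFP intensity difference per well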
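Medium: Induction medium lacking tetracycline, stripped serum | Probe or stimulus: 1.0 µM final dexamethasone stimulus | Schedule: 48 h induction, then 1 h compound, then 30 min agonist, 37 °C | Signal: Automated 10x imaging of fixed Hoechst-stained cells | Evaluation: Per-cell GR-EGFP intensity, nucleus versus surrounding cytoplasmic ring, well-averaged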
CHOP inhibitor: inhibitors of CHOP promoter induction, primary screen, cell-based, unfolded protein response, luciferase reporter | CHO-K1 CHOP-promoter luciferase, tunicamycin-induced, 15-18 h | AID 2732, 2010 | 220,000 tested, 3.8% active | inhibition, % at 10 µM;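 active means compounds that reduced the stress-induced luciferase reporter signal by more than about 70% of percent inhibition, limit read from the data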;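 further: 0% = tunicamycin plus vehicle and 100% = wells without tunicamycin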
L major viab: Leishmania major promastigote growth inhibition, primary screen | Leishmania major promastigotes, resazurin fluorescence viability | inhibition, % at 10 µM | 200,000 tested, 9% active | AID 1063, 2008; in the data active means inhibition above about 50%;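 further: promastigotes grown with compound for 44 hours at 28 °C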
* hit, by the source's call. The sample as a whole holds a higher share of hits than the screen did.

How did COc1ccccc1C(=O)C1CCCN(C(=O)c2snnc2C)C1 (configuration not stated) do in these assays?
T cruzi repl: -2; XBP1 UPR activ: 1; UPR CHOP act: 0; Dynein cargo inh: -0.9; CHOP inhibitor: 10; L major viab: -3

What do the screens show for `CC(=O)n1cc([C@H]2C=C(C(=O)Nc3ccccc3)O[C@@H](OCCCCO)C2)c2ccccc21`?
T cruzi repl: -6; XBP1 UPR activ: 1; UPR CHOP act: 4; Dynein cargo inh: 1.9; CHOP inhibitor: 5; L major viab: 54*

What do the screens show for `CCOC(=O)C1CCN(Cc2cnc(Oc3ccc(OC)cc3)s2)CC1`?
T cruzi repl: -9; XBP1 UPR activ: 1; UPR CHOP act: 1; Dynein cargo inh: -0.65; CHOP inhibitor: -6; L major viab: 93*

Results for O=[N+]([O-])c1cc(CN2CCCC2)c2cccnc2c1O ?
Dynein cargo inh: -0.43; CHOP inhibitor: 18; L major viab: 11

What do the screens show for `COc1ccc(C2C3=C(Nc4ncnn42)c2ccccc2CCC3)cc1` (configuration not stated)?
T cruzi repl: 12; XBP1 UPR activ: -1; UPR CHOP act: 0; Dynein cargo inh: 0.4; L major viab: 5

How did O=C(Nc1ccc(NC(=O)c2cc3ccccc3o2)cc1)c1ccc2c(c1)OCCO2 do in these assays?
T cruzi repl: 3; XBP1 UPR activ: 1; UPR CHOP act: -2; Dynein cargo inh: -0.42; CHOP inhibitor: 72*; L major viab: -6

How did O=C1C=C(c2cccc(Br)c2)C[C@@H](c2ccc3c(c2)OCO3)C1 do in these assays?
XBP1 UPR activ: -1; UPR CHOP act: 1

How did CSc1nc2c(c(-c3ccc(O)cc3)c1C#N)CCC2 do in these assays?
T cruzi repl: -1; XBP1 UPR activ: 3; UPR CHOP act: -4; Dynein cargo inh: 1.6; CHOP inhibitor: 86*; L major viab: 4

How did N#CC1=C(N)Oc2cc(N)ccc2C1c1ccccc1Cl (configuration not stated) do in these assays?
T cruzi repl: 6; XBP1 UPR activ: -1; UPR CHOP act: 1

What do the screens show for `COc1ccc(NC(=O)CC2(Cc3ccccc3)CCOC(C)(C)C2)cc1` (configuration not stated)?
T cruzi repl: -16; XBP1 UPR activ: 0; UPR CHOP act: -1; Dynein cargo inh: -0.72; CHOP inhibitor: 55; L major viab: 55*

How did COc1ccc(-c2nc(N)ncc2-c2ccccc2)c(O)c1 do in these assays?
T cruzi repl: 14; XBP1 UPR activ: 3; UPR CHOP act: 2

Results for COCc1cc(=O)[nH]c(Nc2nc3ccccc3o2)n1 ?
T cruzi repl: 31; XBP1 UPR activ: 3; UPR CHOP act: 20; Dynein cargo inh: 0.1; CHOP inhibitor: 26; L major viab: 99*

How did CCc1ccc(N(C(=O)Cn2nnc(-c3ccccc3)n2)C(C(=O)NC2CCCCC2)c2ccccn2)cc1 (configuration not stated) do in these assays?
T cruzi repl: 3; XBP1 UPR activ: -3; UPR CHOP act: 1; Dynein cargo inh: 0.71; CHOP inhibitor: 57; L major viab: 23

What do the screens show for `COc1cc(NC(=O)c2cccs2)c(C(=O)OCC(=O)c2cc(C)n(-c3ccccc3)c2C)cc1OC`?
T cruzi repl: 21; XBP1 UPR activ: -9; UPR CHOP act: -10; Dynein cargo inh: -0.85; CHOP inhibitor: 85*; L major viab: 19

Results for CCOc1ccc(NC(=O)CCC(=O)NNC(=O)COc2ccccc2C)cc1 ?
T cruzi repl: -8; XBP1 UPR activ: 2; UPR CHOP act: 1; Dynein cargo inh: 0.54; CHOP inhibitor: 1; L major viab: -2

What do the screens show for `O=C(N/N=C\c1cn(-c2ccccc2)nc1-c1ccccc1)c1ccc(Br)o1`?
T cruzi repl: 21; XBP1 UPR activ: 3; UPR CHOP act: 7; Dynein cargo inh: -0.25; CHOP inhibitor: 23; L major viab: 48

What do the screens show for `Nc1ncnc(Oc2cccc3cccnc23)c1[N+](=O)[O-]`?
T cruzi repl: -10; XBP1 UPR activ: 3; UPR CHOP act: 0; Dynein cargo inh: -0.86; CHOP inhibitor: 9; L major viab: 96*

What do the screens show for `COc1ccc(CN(C)CCc2ccccn2)cc1OC`?
XBP1 UPR activ: -4; UPR CHOP act: -1; Dynein cargo inh: 0.21; CHOP inhibitor: 14; L major viab: 5

How did Fc1cccc(NC(=S)NCc2ccccn2)c1 do in these assays?
T cruzi repl: -7; XBP1 UPR activ: 6; UPR CHOP act: 4; Dynein cargo inh: 1.9; CHOP inhibitor: -13; L major viab: 63*

Results for COc1ccc(C2(O)CC3CCC(C2)N3c2cc(C)nc(-c3ccccc3)n2)cc1 (configuration not stated) ?
T cruzi repl: 25; XBP1 UPR activ: -2; UPR CHOP act: -2; Dynein cargo inh: -0.41; CHOP inhibitor: 60; L major viab: 63*

How did O=c1c(-c2ccc(Br)cc2)coc2c(CN3CCOCC3)c(O)ccc12 do in these assays?
T cruzi repl: -2; XBP1 UPR activ: 0; UPR CHOP act: 0; Dynein cargo inh: 1.9; CHOP inhibitor: 27; L major viab: 100*

How did CCn1c(SCC(=O)Nc2nc(C)c(C)s2)nc2cccnc21 do in these assays?
T cruzi repl: 5; XBP1 UPR activ: 2; UPR CHOP act: 0; Dynein cargo inh: 0.79; CHOP inhibitor: 30; L major viab: 92*

Results for COc1cc(OC)cc(C(=O)Nc2ccc(C(=O)Nc3ccccc3OC)cc2)c1 ?
XBP1 UPR activ: -4; UPR CHOP act: 1

Results for Cc1ccccc1Cn1ccc(=NCc2ccccc2)cc1 ?
T cruzi repl: 31; XBP1 UPR activ: -2; UPR CHOP act: 0; Dynein cargo inh: -0.38; CHOP inhibitor: 4; L major viab: 100*

What do the screens show for `CC1CC(C)CN(C(=O)c2ccc(S(=O)(=O)N3CCCC3)cc2)C1` (configuration not stated)?
T cruzi repl: 10; XBP1 UPR activ: -3; UPR CHOP act: 2

Results for CCc1ccccc1NC(=O)Nc1cccn(Cc2ccccc2F)c1=O ?
T cruzi repl: 14; XBP1 UPR activ: 3; UPR CHOP act: -2; Dynein cargo inh: -0.59; CHOP inhibitor: 11; L major viab: 9
